Hits are enriched below; roughly 3.7% of the tested compounds scored in any of these assays.
KCNQ1 block: inhibitors of human KCNQ1 channel, primary screen, cell-based, thallium flux, high-throughput | Potassium voltage-gated channel subfamily KQT member 1 (Homo sapiens), P51787 | B-score at 10 µM | 310,000 compounds, 1.3% hits | CHO-K1 KCNQ1, FluxOR thallium flux fluorescence; active compounds read high;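 active means compounds whose thallium flux B-score, printed positive for inhibition, exceeds three library SD while starting fluorescence stays within three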;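 further: channel opened by potassium depolarization with thallium stimulus after 20 min compound exposure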
Kir21 block: inhibitors of mouse Kir2.1 inward-rectifier potassium channel. Inward rectifier potassium channel 2 (Mus musculus), P35561. 310,000 compounds, 0.85% hits. HEK293-Kir2.1, FluxOR thallium flux fluorescence; active compounds read low. B-score at 10 µM;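 active means fluorescence ratio B-score at or below minus 3 SD of library scores, with starting-brightness B-score within 2 SD, cut at about -4.2 in these data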;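 further: channel flux triggered by added potassium and thallium sulfate stimulus; B-score of peak minus minimum fluorescence over baseline after thallium stimulus; more negative B-score means stronger Kir2.1 block with less thallium influx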
Target sequence (P35561 whole entry, looked up): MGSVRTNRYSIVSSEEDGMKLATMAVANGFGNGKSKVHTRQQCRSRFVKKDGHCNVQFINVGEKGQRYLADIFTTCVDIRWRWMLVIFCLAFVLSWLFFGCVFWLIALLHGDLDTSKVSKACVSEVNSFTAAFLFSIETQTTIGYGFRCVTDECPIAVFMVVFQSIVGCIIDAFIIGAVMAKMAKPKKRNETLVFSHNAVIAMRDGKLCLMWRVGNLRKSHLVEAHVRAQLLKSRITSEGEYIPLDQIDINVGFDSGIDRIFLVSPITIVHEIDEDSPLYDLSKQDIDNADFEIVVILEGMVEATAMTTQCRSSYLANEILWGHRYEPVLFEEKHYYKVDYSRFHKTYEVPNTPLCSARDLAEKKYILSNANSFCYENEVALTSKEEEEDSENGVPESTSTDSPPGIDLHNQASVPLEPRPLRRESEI
KCNK9 inh: KCNK9 potassium channel inhibitors, primary screen, HEK293 cells, thallium flux; FluxOR thallium flux fluorescence; active compounds read low; B-score at 10 µM; 310,000 compounds, 1.2% hits; AID 488922, 2010;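 active means ratio B-score over 3 SD below the library mean, with starting fluorescence within 5 SD of its mean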;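 further: negative B-score means less thallium flux so channel inhibition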
KCNK3 block: human KCNK3 channel inhibitors, primary screen, CHO cells, FluxOR thallium flux, B-score; Potassium channel subfamily K member 3 (Homo sapiens), O14649; FluxOR fluorescence; active compounds read low; B-score at 10 µM; 340,000 compounds, 0.84% hits; AID 602410, 2012;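 active means B-score under library mean minus 4 SD, starting fluorescence ratio at most library mean plus 5 SD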;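 further: more negative B-score means stronger inhibition of thallium flux through KCNK3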
KCNQ1 act: potentiators or activators of KCNQ1 channel, primary screen, cell-based, thallium flux, high-throughput; CHO-K1 KCNQ1, thallium flux FluxOR fluorescence; active compounds read high; B-score at 10 µM; 310,000 compounds, 0.35% hits; AID 2648, 2010;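 active means fluorescence ratio B-score, a plate-corrected score, at least three library SD, with initial intensity B-score within 5 SD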
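Doses: Single concentration per compound, DMSO matched to controls | Test system: KCNQ1-transfected CHO-K1 cells | Timing: 90 min dye loading and 20 min compound exposure, both at room temperature | Measured by: Kinetic FluxOR thallium fluorescence, 10-s 1-Hz baseline, 110-s post-stimulus read | Medium: Assay buffer with matched DMSO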
hERG protect: hERG rescue from dofetilide block, primary screen, cell-based, CHO-hERG, FluxOR thallium flux, dofetilide IC70; dofetilide IC70 present; AID 1511, 2009; activation (rescue from dofetilide block), less the hit threshold, % at 10 µM; 310,000 compounds, 0.51% hits;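 active means activation above the mean of controls blocked by dofetilide plus 5 SD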;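 further: thallium influx through hERG after potassium depolarization seen as dye fluorescence rise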
KCNK3 inh conf: retest of human KCNK3 channel inhibitors, confirmation, CHO cells, FluxOR thallium flux, triplicate. shares compounds with KCNK3 block. FluxOR fluorescence; 0% buffer, 100% carvedilol maximal block. ratio percent of control, % at 10 µM. 2,400 compounds, 99% hits;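 active means ratio percent of control, averaged over triplicates, above buffer control mean plus 5 SD, cut at about 64% in these data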;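 further: ratio is the fluorescence rise from min to max over baseline after thallium stimulus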
KCNK3 noninduced: thallium flux inhibition in non-induced cells, primary screen, counter-screen for KCNK3 inhibitor project, cell-based, non-induced KCNK3 line, FluxOR thallium, triplicate. thallium flux ratio (lower = more inhibition) at 10 µM. non-induced KCNK3 parental cells; active compounds read low. shares compounds with KCNK3 block. AID 651747, 2012. 2,400 compounds, 40% hits;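 active means thallium flux ratio, averaged over three wells, more than 5 SD below the buffer control mean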;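 further: host cells are CHO cells without KCNK3 induction; ratio is peak minus trough fluorescence over baseline then normalized to buffer controls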
* marks the source's active call; other numbers are inactive results.

`C#CCn1c(S(=O)(=O)Cc2ccccc2Cl)nc(-c2ccccc2)c1-c1ccccc1` gave KCNQ1 block inactive, Kir21 block -0.14, KCNK9 inh inactive, KCNK3 block inactive, KCNQ1 act inactive and hERG protect -9.
CCCN1CCc2c(sc(NC(=O)c3ccc(S(=O)(=O)N4CCN(C(=O)OCC)CC4)cc3)c2C(N)=O)C1 was read as KCNQ1 block 6*, Kir21 block -3.1, KCNK9 inh inactive, KCNK3 block -11*, KCNQ1 act inactive, hERG protect -20, KCNK3 inh conf 125* and KCNK3 noninduced 0.093*.
Screening Cc1cccc(NC(=O)CCNC(=O)c2ccco2)c1C returned KCNQ1 block inactive, Kir21 block 1.7, KCNK9 inh inactive, KCNK3 block inactive, KCNQ1 act inactive and hERG protect -5.
`CN1C(=O)c2ccc(C(=O)Nc3ccccc3O)cc2C1=O` gave KCNQ1 block inactive, Kir21 block 1.1, KCNK9 inh inactive, KCNK3 block inactive, KCNQ1 act inactive and hERG protect -2.
Screening CN1CCN(CC#Cc2ccccc2)CC1CCO (centres undefined) returned KCNQ1 block inactive, Kir21 block 1.1, KCNK9 inh inactive, KCNK3 block inactive, KCNQ1 act inactive and hERG protect -8.
`COc1cccc(CC(=O)Nc2cc(S(=O)(=O)N3CCOCC3)ccc2OC)c1` gave KCNK3 block inactive.
Cc1ccc(C(=O)CSc2cc(C)nc(SCC(=O)c3ccccc3)n2)cc1 was read as KCNQ1 block inactive, Kir21 block -0.44, KCNK9 inh inactive, KCNK3 block -9*, KCNQ1 act inactive, hERG protect -8, KCNK3 inh conf 112* and KCNK3 noninduced inactive.
`COc1ccc(C(=O)OCCOc2ccccc2C(C)=O)c(O)c1` gave KCNQ1 block inactive, Kir21 block 0.41, KCNK9 inh inactive, KCNK3 block -9.8*, KCNQ1 act inactive, hERG protect -9, KCNK3 inh conf 119* and KCNK3 noninduced 0.14*.
For CN(NC(=O)c1ccccc1F)c1ccc([N+](=O)[O-])cn1 the results were KCNQ1 block inactive, Kir21 block -1.8, KCNK9 inh inactive, KCNK3 block inactive, KCNQ1 act inactive and hERG protect 1.
Cc1nn(CCCC(=O)Nc2cc(Oc3ccc(F)cc3)cc([N+](=O)[O-])c2)c(C)c1[N+](=O)[O-] was read as KCNQ1 block inactive, Kir21 block -0.55, KCNK9 inh inactive, KCNK3 block -8.9*, KCNQ1 act inactive, hERG protect -9, KCNK3 inh conf 125* and KCNK3 noninduced inactive.
CCC1CCCCN1S(=O)(=O)c1ccc(NC(=O)c2nc(S(C)(=O)=O)ncc2Cl)cc1 (centres undefined) was read as KCNQ1 block inactive, Kir21 block -1.9, KCNK9 inh inactive, KCNK3 block -11*, KCNQ1 act inactive, hERG protect -29, KCNK3 inh conf 114* and KCNK3 noninduced 0.14*.
For CN(C)CC[C@@H](c1ccc(Cl)cc1)c1ccccn1 the results were KCNQ1 block inactive, Kir21 block -2.8, KCNK9 inh inactive, KCNK3 block inactive, KCNQ1 act inactive and hERG protect -8.
`CC(=O)Oc1ccc(-c2cc3ccc(OC(C)=O)cc3oc2=O)cc1` gave KCNQ1 block inactive, Kir21 block -0.68, KCNK9 inh inactive, KCNK3 block inactive, KCNQ1 act inactive and hERG protect -7.
For CCOc1cccc(C(=O)Nc2cccc(NC(=O)c3ccco3)c2)c1 the results were KCNQ1 block inactive, Kir21 block 2.1, KCNK9 inh -6.8*, KCNK3 block -12*, KCNQ1 act inactive, hERG protect -23, KCNK3 inh conf 76* and KCNK3 noninduced inactive.
Screening O=C1N(Cc2ccccc2)CC2(Br)COCOC12O (centres undefined) returned KCNK3 block inactive.
`COCc1cc(C)nc(SCc2ccc(Cl)cc2)c1C#N` gave KCNQ1 block inactive, Kir21 block 0.43, KCNK9 inh inactive, KCNK3 block -11*, KCNQ1 act inactive, hERG protect -6, KCNK3 inh conf 96* and KCNK3 noninduced 0.15*.
`CCSc1nnc(-c2cccc(S(=O)(=O)N(CC)CC)c2)n1Cc1ccccc1` gave KCNQ1 block inactive, Kir21 block -0.35, KCNK9 inh inactive, KCNK3 block -9.8*, KCNQ1 act inactive, hERG protect -28, KCNK3 inh conf 93* and KCNK3 noninduced inactive.
CC1=[N+](C)c2c(ccc3cccnc23)C1(C)C was read as KCNK3 block -12*, KCNK3 inh conf 119* and KCNK3 noninduced inactive.
Screening O=C(CN(Cc1ccco1)Cc1ccco1)Nc1cc(S(=O)(=O)N2CCCCC2)ccc1Cl returned KCNK3 block inactive.
COc1ccccc1NS(=O)(=O)c1cccc(NC(=O)CCNC(=O)c2ccccc2OC)c1 was read as KCNK3 block inactive.
For c1ccc(CN2CCN(c3nc(NCc4ccco4)c4ccccc4n3)CC2)cc1 the results were KCNQ1 block inactive, Kir21 block -3.5, KCNK9 inh inactive, KCNK3 block -11*, KCNQ1 act inactive, hERG protect -38, KCNK3 inh conf 141* and KCNK3 noninduced 0.1*.
